In data set [1] the test system is RBL-2H3. Briefly: Antiallergic activity in rat RBL2H3 cells assessed as inhibition of IgE/Ag-induced beta-hexosaminidase activity incubated for 30 mins by spectrophotometric analysis. The class given is functional, cell-based. Particulars: for pIC50: RBL-2H3, 0.5 h. A digest of the protocol: (§1)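 RBL-2H3 cells (2 × 10⁵/well) were sensitized overnight with anti-DNP IgE at 200 ng/mL and washed twice in PIPES buffer (25 mM PIPES, pH 7.2, 0.1% BSA, 1 mM CaCl₂, 5.6 mM glucose). They were pretreated 30 min at 37 °C with compound, then challenged with DNP-HSA 25 ng/mL for 15 min at 37 °C and chilled on ice. Supernatant was mixed with p-nitrophenyl-N-acetyl-glucosaminide in 0.1 M citrate pH 4.5 for 1 h at 37 °C. Reaction was stopped with 0.1 M carbonate pH 10.5 and read at 405 nm. Mean ± S.D. of three independent experiments, each in triplicate.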

Data set [2] relates to RBL-2H3. Briefly: Antiallergic activity in rat RBL2H3 cells assessed as inhibition of IgE/Ag-induced beta-hexosaminidase activity at 100 uM incubated for 30 mins by spectrophotometric analysis. The class given is functional, cell-based. A digest of the protocol:
as §1

Data set [3] deals with RBL-2H3. Kind of data set: Cytotoxicity against rat RBL2H3 cells at 50 to 100 uM after 24 hrs by Ez-cytox assay. The class given is cell-based. Particulars: rbl-2h3, 24 h. The method, boiled down: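 IgE-sensitized RBL-2H3 cells (overnight, 200 ng/mL DNP-specific IgE) were exposed to compound at 0, 50 or 100 concentrations at 37 °C for 23–24 h. EZ-Cytox reagent was added at 10% of volume for 1 h at 37 °C and absorbance read at 450 nm. Viability is given as % of untreated control; mean ± S.D. of three independent experiments, each in triplicate.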

Data set [4] concerns RBL-2H3. Kind of data set: Antiallergic activity in rat RBL2H3 cells assessed as inhibition of IgE/Ag-induced beta-hexosaminidase activity at 50 uM incubated for 30 mins by spectrophotometric analysis. The class given is functional, cell-based. A digest of the protocol:
as §1

pIC50: −log10 of the molar value. Calls of active or inactive are those of the source. The rule behind the calls is not given here.

With `Cc1ccc(-c2nnc(CSC([Si](C)(C)C)[Si](C)(C)C)o2)cc1`, in data set [1], the inhibition entry is “Dose-dependent effect”. Moreover, the inhibition result in data set [2] was “Active”.

`Cc1ccc(-c2nnc(CS(=O)(=O)C([Si](C)(C)C)[Si](C)(C)C)o2)cc1`: in data set [1], the inhibition entry is “Dose-dependent effect” and the pIC50 is 4.21. For the same compound, the Activity result in data set [3] is recorded as “Non-toxic”. For the same compound, in data set [2], the inhibition entry is “Active”.

In the case of `C[Si](C)(C)C(SCc1nnc(-c2ccc(Cl)cc2)o1)[Si](C)(C)C`, the inhibition entry in data set [1] is “Dose-dependent effect”. The inhibition result in data set [2] was “Active”.

Regarding `C[Si](C)(C)C([Si](C)(C)C)S(=O)(=O)Cc1nnc(-c2ccc(Cl)cc2)o1`, in data set [1], the inhibition entry is “Dose-dependent effect” and the negative-log IC50 (pIC50) is 4.12. Also, in data set [3], the Activity entry was “Non-toxic”. Also, in data set [2], the inhibition result is “Active”.

For the compound `C[Si](C)(C)C(SCc1nnc(-c2ccccc2)o1)[Si](C)(C)C`, the inhibition result in data set [4] and in data set [2] was “Active” each time. The inhibition entry in data set [1] was “Dose-dependent effect”. Further, the negative logarithm of the IC50 (pIC50) in data set [1] was 4.01.

With `C[Si](C)(C)C([Si](C)(C)C)S(=O)(=O)Cc1nnc(-c2ccccc2)o1`, in data set [1], the inhibition entry was “Dose-dependent effect” and the pIC50 was 4.43. The Activity entry in data set [3] was “Non-toxic”. The inhibition entry in data set [2] was “Active”.

As a reminder, the pIC50 is the IC50 on a negative log10 scale, so that one unit is a factor of ten.
